Experimental findings from the array DNA melting data of Ke et al. (doi:10.1101/2024.01.08.574731) are described below.

Series [1] can be described thus: folding enthalpy; higher = less favourable; fluorescence melt of hairpins on a sequencing array, two-state fit. To be noted: sodium 0.088 M. The method in brief:
(§1)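 Library hairpins on a sequenced MiSeq flow cell carried annealed Cy3 and quencher oligos, and their Cy3 fluorescence was imaged in 50 mM Na-HEPES pH 8.0 with 25 mM NaCl, in 2.5 °C steps up to 60 °C. Signals were normalised to Cy3 before quenching and to control constructs. Melting temperature and folding enthalpy were obtained from bootstrapped two-state fits, combined by inverse-variance weighting across four replicates, and the fitted temperatures were then raised by 9.35 °C to match UV melts.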

A short description of series [2]: melting temperature; fluorescence melt of hairpins on a sequencing array, two-state fit, raised by 9.35 °C to match UV melts. The conditions noted are these: sodium 0.088 M. The method in brief:
as §1

Regarding GCGGGGGGCCGC ((((....)))), the folding enthalpy in series [1] was -13.5 kcal/mol. Moreover, the Tm in series [2] turned out to be 60.7 °C.

On to GCGGGGTGCCGC ((((....)))), for which the folding enthalpy in series [1] is -26.3 kcal/mol. In series [2], the Tm was 61.2 °C.

For GCGGGTGCGAAAGCACGC (((..(((....)))))), the folding enthalpy in series [1] was -10.3 kcal/mol. In series [2], the Tm was found to be 55.7 °C.

GCGGTACGAAAGTACGC (((.(((....)))))): in series [1], the folding enthalpy is -26.4 kcal/mol. In series [2], the Tm was determined as 60.7 °C.

On to GCGGTACGCCGC ((((....)))), for which the folding enthalpy in series [1] was -13.5 kcal/mol. Further, in series [2], the Tm came to 67 °C.

For the sequence GCGGTAGGAAACTACTGC ((.((((....)))).)), the folding enthalpy in series [1] was -34.8 kcal/mol. In addition, the Tm in series [2] turned out to be 52.2 °C.

GCGGTAGGCCGC ((((....)))): the folding enthalpy in series [1] was -17.4 kcal/mol. In series [2], the Tm came out at 63.7 °C.

On to GCGGTAGTCCGC ((((....)))), for which, in series [1], the folding enthalpy was -21.9 kcal/mol. Moreover, in series [2], the Tm came out at 58.8 °C.

Consider GCGGTATTCCGC ((((....)))), for which the folding enthalpy in series [1] is -30.6 kcal/mol. In addition, the Tm in series [2] is 56.4 °C.

Consider GCGGTCATCCGC ((((....)))), for which the folding enthalpy in series [1] is -26.7 kcal/mol. In addition, the Tm in series [2] was 59.3 °C.

GCGGTCCTCCGC ((((....)))): the folding enthalpy in series [1] was -28 kcal/mol. For the same sequence, the Tm in series [2] came to 58.5 °C.

Turning to GCGGTCGAAAGACAACGC ((((((....)))..))), the folding enthalpy in series [1] is -27.7 kcal/mol. In addition, in series [2], the Tm amounted to 56.6 °C.

For GCGGTCGAAAGACACGC ((((((....))).))), the folding enthalpy in series [1] is -27.4 kcal/mol. Besides, the Tm in series [2] came to 61.8 °C.

For GCGGTCGAAAGACTCCGC ((((((....)))..))), the folding enthalpy in series [1] was -25.4 kcal/mol. Also, the Tm in series [2] stood at 50.7 °C.

For the sequence GCGGTCTGCCGC ((((....)))), the folding enthalpy in series [1] is -22.7 kcal/mol. Also, the Tm in series [2] was determined as 62.1 °C.

With GCGGTGAACCGC ((((....)))), the folding enthalpy in series [1] was -30 kcal/mol. Moreover, in series [2], the Tm worked out at 61.1 °C.

Consider GCGGTGCGAAAGCAGAGC ((..(((....)))..)), for which the folding enthalpy in series [1] is -33 kcal/mol. Besides, the Tm in series [2] was determined as 63.5 °C.

On to GCGGTGCGAAAGCCTCGC (((..((....))..))), for which, in series [1], the folding enthalpy was -22.2 kcal/mol. The Tm in series [2] came out at 59.1 °C.

GCGGTGCGAAAGCGTCGC (((..((....))..))): the folding enthalpy in series [1] is -32.6 kcal/mol. Further, the Tm in series [2] is 65.1 °C.

As for GCGGTGCGAAAGCTGCGC (((..((....))..))), the folding enthalpy in series [1] was -32.1 kcal/mol. For the same sequence, the Tm in series [2] worked out at 64.2 °C.

For GCGGTGTCCCGC ((((....)))), in series [1], the folding enthalpy is -32.1 kcal/mol. For the same sequence, the Tm in series [2] was determined as 56.5 °C.

For GCGGTGTCGAAAGACCGC (((..(((....)))))), in series [1], the folding enthalpy was -30.4 kcal/mol. In addition, the Tm in series [2] came out at 58.9 °C.

As to GCGGTTAGCCGC ((((....)))), the folding enthalpy in series [1] was -24.3 kcal/mol. Besides, the Tm in series [2] is 62.4 °C.

Take GCGGTTCCCCGC ((((....)))): in series [1], the folding enthalpy was -21 kcal/mol. For the same sequence, in series [2], the Tm came to 60.8 °C.

As for GCGGTTCTCCGC ((((....)))), in series [1], the folding enthalpy was -31.9 kcal/mol. Also, in series [2], the Tm was 58.3 °C.

Consider GCGGTTGGAAACAACCAC (.(((((....))))).), for which, in series [1], the folding enthalpy is -14.8 kcal/mol. Besides, the Tm in series [2] came out at 44.8 °C.

As for GCGGTTGGAAACAACTGC ((.((((....)))).)), the folding enthalpy in series [1] was -46.5 kcal/mol. Besides, the Tm in series [2] is 55.6 °C.

As to GCGGTTTCCGC ((((...)))), the folding enthalpy in series [1] is -29.4 kcal/mol. Further, the Tm in series [2] worked out at 60.5 °C.

Regarding GCGGTTTCGAAAGAACGC (((..(((....)))))), the folding enthalpy in series [1] was -26.5 kcal/mol. Besides, the Tm in series [2] is 44.8 °C.

For the sequence GCGTAAACACGC ((((....)))), the folding enthalpy in series [1] was -19.5 kcal/mol. The Tm in series [2] worked out at 50.4 °C.

With GCGTAAATACGC ((((....)))), the folding enthalpy in series [1] was -25.4 kcal/mol. Moreover, the Tm in series [2] came to 50 °C.

With GCGTAACCGAAAGGTCGC (((..(((....)))))), the folding enthalpy in series [1] is -34.2 kcal/mol. Besides, in series [2], the Tm was 53 °C.

For GCGTAACGAAAGTTCCGC (((.(((....))).))), the folding enthalpy in series [1] was -33.4 kcal/mol. Moreover, the Tm in series [2] was 52.7 °C.

For GCGTAAGCACGC ((((....)))), the folding enthalpy in series [1] was -9.59 kcal/mol. In addition, the Tm in series [2] was found to be 59.6 °C.

GCGTACACGAAAGTGCGC (((..(((....)))))): in series [1], the folding enthalpy is -26.4 kcal/mol. Also, in series [2], the Tm worked out at 52.8 °C.

Take GCGTACCGAAAGGTCCGC (((.(((....))).))): the folding enthalpy in series [1] was -49.9 kcal/mol. Besides, the Tm in series [2] worked out at 58.2 °C.

On to GCGTACGAAAGTACTCGC ((((((....)))..))), for which, in series [1], the folding enthalpy was -15.6 kcal/mol. In series [2], the Tm was 46.5 °C.

As to GCGTACGAAAGTAGACGC ((((((....)))..))), in series [1], the folding enthalpy was -25.3 kcal/mol. In addition, in series [2], the Tm is 51.8 °C.

Consider GCGTACGAAAGTAGGCGC ((((((....)))..))), for which the folding enthalpy in series [1] was -30 kcal/mol. Also, the Tm in series [2] is 56 °C.
